# Measured values reported in ChEMBL document CHEMBL1250448, “Inhibitor hijacking of Akt activation” (Nat Chem Biol, 2009).
# Columns and labels:
# [1] = molecular target: Dual specificity protein kinase CLK3 (Homo sapiens) (UniProt P49761); test: Inhibition of CLK3 at 1 uM in presence of 100 uM ATP by Select Screen kinase assay relative to untreated control
# Method in brief: (§1)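 Part of a 220-kinase panel of purified kinases, each tested with compound at 1 μM. Percent inhibition was measured in the Invitrogen SelectScreen profiling assay.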
# [2] = tested on: Platelet-derived growth factor receptor alpha (Homo sapiens), P16234 [T674I]; test: Inhibition of PDGFRalpha T674I mutant at 1 uM in presence of 10 uM ATP by Select Screen kinase assay relative to untreated control
# Method in brief: (§2)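 Commercial SelectScreen profiling panel of 220 purified kinases. Each kinase was tested at a single inhibitor concentration of 1 μM, and activity was expressed as percent inhibition.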
# [3] = molecular target: Ribosomal protein S6 kinase beta-1 (Homo sapiens, UniProt P23443); test: Inhibition of RPS6KB1 at 1 uM in presence of 10 uM ATP by Select Screen kinase assay relative to untreated control
# [4] = molecular target: Calcium/calmodulin-dependent protein kinase type II subunit delta (Homo sapiens) (UniProt Q13557); test: Inhibition of CAMK2D at 1 uM in presence of 10 uM ATP by Select Screen kinase assay relative to untreated control
# Method in brief: (§3)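 Single-point screen at 1 μM against a panel of 220 purified kinases, run by Invitrogen staff as a SelectScreen profiling service. Read-out is percent inhibition of kinase activity.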
# [5] = molecular target: Muscle, skeletal receptor tyrosine-protein kinase (Homo sapiens) (UniProt O15146); test: Inhibition of MUSK at 1 uM in presence of 100 uM ATP by Select Screen kinase assay relative to untreated control
# [6] = molecular target: RAC-gamma serine/threonine-protein kinase (Homo sapiens) (UniProt Q9Y243); test: Inhibition of AKT3 at 1 uM in presence of 10 uM ATP by Select Screen kinase assay relative to untreated control; method in brief: as §3
# [7] = molecular target: Serine/threonine-protein kinase PAK 6 (Homo sapiens) (UniProt Q9NQU5); test: Inhibition of PAK6 at 1 uM in presence of 10 uM ATP by Select Screen kinase assay relative to untreated control
# [8] = molecular target: Death-associated protein kinase 3 (Homo sapiens) (UniProt O43293); test: Inhibition of DAPK3 at 1 uM in presence of 10 uM ATP by Select Screen kinase assay relative to untreated control; method in brief: as §1
# [9] = molecular target: Ribosomal protein S6 kinase alpha-2 (Homo sapiens) (UniProt Q15349); test: Inhibition of RPS6KA2 at 1 uM in presence of 10 uM ATP by Select Screen kinase assay relative to untreated control
# [10] = molecular target: Serine/threonine-protein kinase pim-1 (Homo sapiens) (UniProt P11309); test: Inhibition of PIM1 at 1 uM in presence of 10 uM ATP by Select Screen kinase assay relative to untreated control
# Method in brief: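 Profiling panel of 220 purified kinases (SelectScreen), each compound tested at 1 μM. Read-out is percent inhibition of kinase activity.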
# [11] = molecular target: Cyclin-dependent kinase 2/cyclin A (Homo sapiens) (UniProt P24941+P20248+P78396); test: Inhibition of CDK2/cyclin A at 1 uM in presence of 10 uM ATP by Select Screen kinase assay relative to untreated control; format: protein-complex assay; method in brief: as §3
# [12] = tested on: Receptor-type tyrosine-protein kinase FLT3 (Homo sapiens), P36888 [D835Y]; test: Inhibition of FLT3 D835Y mutant at 1 uM in presence of 10 uM ATP by Select Screen kinase assay relative to untreated control; method in brief: as §1
# [13] = molecular target: Mitogen-activated protein kinase kinase kinase kinase 2 (Homo sapiens) (UniProt Q12851); test: Inhibition of MAP4K2 at 1 uM in presence of 10 uM ATP by Select Screen kinase assay relative to untreated control
# [14] = molecular target: Serine/threonine-protein kinase MRCK alpha (Homo sapiens) (UniProt Q5VT25); test: Inhibition of CDC42 binding protein alpha at 1 uM in presence of 10 uM ATP by Select Screen kinase assay relative to untreated control; method in brief: as §3
# [15] = molecular target: Serine/threonine-protein kinase D1 (Homo sapiens) (UniProt Q15139); test: Inhibition of PRKD1 at 1 uM in presence of 10 uM ATP by Select Screen kinase assay relative to untreated control
# [16] = molecular target: Ephrin type-B receptor 4 (Homo sapiens) (UniProt P54760); test: Inhibition of EPHB4 at 1 uM in presence of 10 uM ATP by Select Screen kinase assay relative to untreated control; method in brief: as §3
# [17] = molecular target: Casein kinase II subunit alpha (Homo sapiens) (UniProt P68400); test: Inhibition of CSNK2A1 at 1 uM in presence of 10 uM ATP by Select Screen kinase assay relative to untreated control; method in brief: as §1
# [18] = molecular target: Vascular endothelial growth factor receptor 2 (Homo sapiens) (UniProt P35968); test: Inhibition of KDR at 1 uM in presence of 10 uM ATP by Select Screen kinase assay relative to untreated control
# Method in brief: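 Single-concentration profiling at 1 μM against a panel of 220 purified kinases, run as an outsourced SelectScreen kinase profiling service. Activity is expressed as percent inhibition.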
# [19] = molecular target: Tyrosine-protein kinase FRK (Homo sapiens) (UniProt P42685); test: Inhibition of FRK at 1 uM in presence of 10 uM ATP by Select Screen kinase assay relative to untreated control; method in brief: as §1
# [20] = molecular target: Protein kinase C theta type (Homo sapiens) (UniProt Q04759); test: Inhibition of PRKCQ at 1 uM in presence of 10 uM ATP by Select Screen kinase assay relative to untreated control
# [21] = molecular target: Protein kinase C beta type (Homo sapiens) (UniProt P05771); test: Inhibition of PRKCB1 at 1 uM in presence of 10 uM ATP by Select Screen kinase assay relative to untreated control
# [22] = molecular target: Serine/threonine-protein kinase Sgk2 (Homo sapiens) (UniProt Q9HBY8); test: Inhibition of SGK2 at 1 uM in presence of 10 uM ATP by Select Screen kinase assay relative to untreated control; method in brief: as §2
# [23] = molecular target: Serine/threonine-protein kinase D3 (Homo sapiens) (UniProt O94806); test: Inhibition of PRKCN at 1 uM in presence of 10 uM ATP by Select Screen kinase assay relative to untreated control
# [24] = molecular target: Casein kinase II subunit alpha' (Homo sapiens) (UniProt P19784); test: Inhibition of CSNK2A2 at 1 uM in presence of 10 uM ATP by Select Screen kinase assay relative to untreated control; method in brief: as §1
# [25] = molecular target: Serine/threonine-protein kinase Nek2 (Homo sapiens) (UniProt P51955); test: Inhibition of NEK2 at 1 uM in presence of 10 uM ATP by Select Screen kinase assay relative to untreated control
# [26] = tested on: Tyrosine-protein kinase ABL1 (Homo sapiens), P00519 [Y253F]; test: Inhibition of ABL1 Y253F mutant at 1 uM in presence of 10 uM ATP by Select Screen kinase assay relative to untreated control; method in brief: as §3
# [27] = molecular target: Beta-adrenergic receptor kinase 1 (Homo sapiens) (UniProt P25098); test: Inhibition of ADRBK1 at 1 uM in presence of 10 uM ATP by Select Screen kinase assay relative to untreated control; method in brief: as §3
# Mitogen-activated protein kinase kinase kinase kinase 2 (Homo sapiens), sequence (Q12851 whole entry): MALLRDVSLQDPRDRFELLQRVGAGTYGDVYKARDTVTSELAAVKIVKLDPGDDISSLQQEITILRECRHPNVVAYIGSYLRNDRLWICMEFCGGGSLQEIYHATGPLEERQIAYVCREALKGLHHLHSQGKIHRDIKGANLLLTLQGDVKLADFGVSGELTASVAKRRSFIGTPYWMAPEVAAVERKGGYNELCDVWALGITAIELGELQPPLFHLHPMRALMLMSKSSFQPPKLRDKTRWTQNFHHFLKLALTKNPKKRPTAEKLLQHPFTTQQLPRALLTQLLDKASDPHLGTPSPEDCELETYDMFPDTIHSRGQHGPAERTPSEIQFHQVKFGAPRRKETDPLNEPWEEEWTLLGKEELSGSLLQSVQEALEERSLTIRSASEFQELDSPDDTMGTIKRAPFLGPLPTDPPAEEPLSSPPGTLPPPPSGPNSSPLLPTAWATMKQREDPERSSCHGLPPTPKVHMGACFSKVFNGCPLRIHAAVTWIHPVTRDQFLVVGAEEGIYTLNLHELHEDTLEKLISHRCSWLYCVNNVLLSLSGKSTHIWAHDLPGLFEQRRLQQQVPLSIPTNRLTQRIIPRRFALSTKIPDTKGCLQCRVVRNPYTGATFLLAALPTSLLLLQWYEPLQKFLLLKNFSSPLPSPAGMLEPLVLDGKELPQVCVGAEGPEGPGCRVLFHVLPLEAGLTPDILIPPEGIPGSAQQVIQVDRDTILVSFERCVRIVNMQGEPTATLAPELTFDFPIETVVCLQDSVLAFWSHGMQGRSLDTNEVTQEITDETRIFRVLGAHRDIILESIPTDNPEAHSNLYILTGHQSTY
# Serine/threonine-protein kinase Nek2 (Homo sapiens), sequence (P51955 whole entry): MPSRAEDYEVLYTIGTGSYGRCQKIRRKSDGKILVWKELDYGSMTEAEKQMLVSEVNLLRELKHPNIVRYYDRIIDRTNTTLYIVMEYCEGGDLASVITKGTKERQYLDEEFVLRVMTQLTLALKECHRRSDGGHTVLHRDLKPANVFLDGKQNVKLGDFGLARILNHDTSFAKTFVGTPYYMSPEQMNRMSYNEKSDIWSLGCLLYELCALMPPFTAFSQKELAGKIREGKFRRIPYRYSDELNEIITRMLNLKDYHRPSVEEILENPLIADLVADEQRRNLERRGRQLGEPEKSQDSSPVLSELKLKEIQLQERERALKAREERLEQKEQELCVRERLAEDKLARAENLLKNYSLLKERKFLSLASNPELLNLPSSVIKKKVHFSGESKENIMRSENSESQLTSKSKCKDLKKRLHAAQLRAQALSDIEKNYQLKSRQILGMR
# Serine/threonine-protein kinase MRCK alpha (Homo sapiens), sequence (Q5VT25 whole entry): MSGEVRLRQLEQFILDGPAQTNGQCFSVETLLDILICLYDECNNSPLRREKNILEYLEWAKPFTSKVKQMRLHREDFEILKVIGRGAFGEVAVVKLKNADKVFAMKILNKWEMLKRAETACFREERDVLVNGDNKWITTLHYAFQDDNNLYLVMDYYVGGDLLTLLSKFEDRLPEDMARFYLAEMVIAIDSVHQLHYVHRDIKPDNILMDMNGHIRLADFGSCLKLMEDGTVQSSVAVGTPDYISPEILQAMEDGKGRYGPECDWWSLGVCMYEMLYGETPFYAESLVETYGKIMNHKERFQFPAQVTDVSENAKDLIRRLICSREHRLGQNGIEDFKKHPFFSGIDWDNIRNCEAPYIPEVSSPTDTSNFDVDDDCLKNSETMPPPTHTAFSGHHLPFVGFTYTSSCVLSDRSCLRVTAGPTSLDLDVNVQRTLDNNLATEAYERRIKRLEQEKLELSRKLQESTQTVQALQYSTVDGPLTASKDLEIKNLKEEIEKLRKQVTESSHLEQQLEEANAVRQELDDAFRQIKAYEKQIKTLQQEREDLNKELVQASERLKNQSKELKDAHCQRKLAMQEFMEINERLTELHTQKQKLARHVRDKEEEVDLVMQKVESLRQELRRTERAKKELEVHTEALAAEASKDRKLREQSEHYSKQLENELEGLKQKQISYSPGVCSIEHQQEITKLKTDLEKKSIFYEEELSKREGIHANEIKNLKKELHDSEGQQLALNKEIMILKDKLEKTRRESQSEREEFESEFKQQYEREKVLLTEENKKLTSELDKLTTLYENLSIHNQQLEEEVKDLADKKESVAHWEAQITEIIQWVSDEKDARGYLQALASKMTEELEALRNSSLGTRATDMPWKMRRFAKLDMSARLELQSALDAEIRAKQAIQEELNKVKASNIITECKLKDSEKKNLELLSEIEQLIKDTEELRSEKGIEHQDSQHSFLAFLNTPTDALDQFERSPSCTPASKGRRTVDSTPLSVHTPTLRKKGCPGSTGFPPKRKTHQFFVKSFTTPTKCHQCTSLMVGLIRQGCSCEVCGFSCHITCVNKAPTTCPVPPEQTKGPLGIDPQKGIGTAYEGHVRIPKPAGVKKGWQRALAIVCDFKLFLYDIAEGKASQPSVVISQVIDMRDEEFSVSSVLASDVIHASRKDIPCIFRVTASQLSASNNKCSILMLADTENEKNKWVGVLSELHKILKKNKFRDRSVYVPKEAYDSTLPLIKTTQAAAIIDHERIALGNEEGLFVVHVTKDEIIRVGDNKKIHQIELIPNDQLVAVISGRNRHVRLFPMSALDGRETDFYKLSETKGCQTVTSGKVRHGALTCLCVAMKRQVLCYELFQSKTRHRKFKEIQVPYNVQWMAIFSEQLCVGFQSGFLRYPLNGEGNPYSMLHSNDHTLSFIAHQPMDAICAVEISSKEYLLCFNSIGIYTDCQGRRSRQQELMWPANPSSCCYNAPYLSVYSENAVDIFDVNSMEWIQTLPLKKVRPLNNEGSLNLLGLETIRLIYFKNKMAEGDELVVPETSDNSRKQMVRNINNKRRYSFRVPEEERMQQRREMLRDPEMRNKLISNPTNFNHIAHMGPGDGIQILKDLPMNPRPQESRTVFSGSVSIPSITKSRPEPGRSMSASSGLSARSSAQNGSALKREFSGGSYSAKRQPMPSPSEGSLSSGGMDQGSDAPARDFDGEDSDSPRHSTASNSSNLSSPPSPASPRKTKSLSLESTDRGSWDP
# Casein kinase II subunit alpha' (Homo sapiens), sequence (P19784 whole entry, looked up): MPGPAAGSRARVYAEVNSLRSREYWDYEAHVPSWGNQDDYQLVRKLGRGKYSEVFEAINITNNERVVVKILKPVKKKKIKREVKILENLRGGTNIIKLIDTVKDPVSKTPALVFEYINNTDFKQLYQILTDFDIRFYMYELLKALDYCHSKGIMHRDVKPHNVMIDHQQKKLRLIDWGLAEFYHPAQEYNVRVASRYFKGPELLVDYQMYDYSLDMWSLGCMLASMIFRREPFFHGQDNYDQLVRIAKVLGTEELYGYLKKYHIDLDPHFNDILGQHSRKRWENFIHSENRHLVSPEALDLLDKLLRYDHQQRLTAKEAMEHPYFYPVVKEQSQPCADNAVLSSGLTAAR
# Platelet-derived growth factor receptor alpha (Homo sapiens), P16234 [T674I], sequence (P16234 whole entry T674I): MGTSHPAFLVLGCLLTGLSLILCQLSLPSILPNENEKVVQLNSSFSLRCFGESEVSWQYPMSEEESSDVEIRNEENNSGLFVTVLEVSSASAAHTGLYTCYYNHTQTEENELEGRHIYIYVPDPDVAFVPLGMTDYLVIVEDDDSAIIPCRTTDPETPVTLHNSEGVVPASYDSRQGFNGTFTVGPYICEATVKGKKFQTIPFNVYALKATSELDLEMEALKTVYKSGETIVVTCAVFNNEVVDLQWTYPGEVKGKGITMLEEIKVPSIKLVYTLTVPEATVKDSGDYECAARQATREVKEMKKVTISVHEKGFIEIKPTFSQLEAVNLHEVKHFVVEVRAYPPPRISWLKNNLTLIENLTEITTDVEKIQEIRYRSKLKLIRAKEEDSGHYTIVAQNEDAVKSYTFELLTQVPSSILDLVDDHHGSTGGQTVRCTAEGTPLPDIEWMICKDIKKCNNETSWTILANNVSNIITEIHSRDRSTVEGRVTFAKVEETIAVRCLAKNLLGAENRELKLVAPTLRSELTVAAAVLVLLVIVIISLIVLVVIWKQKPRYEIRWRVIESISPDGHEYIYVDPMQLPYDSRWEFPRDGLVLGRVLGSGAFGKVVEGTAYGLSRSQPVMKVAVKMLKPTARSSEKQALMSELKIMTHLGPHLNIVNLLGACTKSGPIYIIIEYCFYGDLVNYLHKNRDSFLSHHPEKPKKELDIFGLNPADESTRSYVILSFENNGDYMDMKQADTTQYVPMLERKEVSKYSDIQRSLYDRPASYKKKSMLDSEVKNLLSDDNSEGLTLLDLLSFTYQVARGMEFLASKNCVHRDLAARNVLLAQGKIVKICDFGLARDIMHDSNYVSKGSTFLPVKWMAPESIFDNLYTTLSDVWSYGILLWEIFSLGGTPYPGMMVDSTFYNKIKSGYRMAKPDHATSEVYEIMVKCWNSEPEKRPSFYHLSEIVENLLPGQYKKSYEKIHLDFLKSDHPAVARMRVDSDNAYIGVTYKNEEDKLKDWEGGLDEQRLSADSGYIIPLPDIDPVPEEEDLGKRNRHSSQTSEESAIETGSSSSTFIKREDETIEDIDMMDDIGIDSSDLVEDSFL
# Dual specificity protein kinase CLK3 (Homo sapiens), sequence (P49761 whole entry, looked up): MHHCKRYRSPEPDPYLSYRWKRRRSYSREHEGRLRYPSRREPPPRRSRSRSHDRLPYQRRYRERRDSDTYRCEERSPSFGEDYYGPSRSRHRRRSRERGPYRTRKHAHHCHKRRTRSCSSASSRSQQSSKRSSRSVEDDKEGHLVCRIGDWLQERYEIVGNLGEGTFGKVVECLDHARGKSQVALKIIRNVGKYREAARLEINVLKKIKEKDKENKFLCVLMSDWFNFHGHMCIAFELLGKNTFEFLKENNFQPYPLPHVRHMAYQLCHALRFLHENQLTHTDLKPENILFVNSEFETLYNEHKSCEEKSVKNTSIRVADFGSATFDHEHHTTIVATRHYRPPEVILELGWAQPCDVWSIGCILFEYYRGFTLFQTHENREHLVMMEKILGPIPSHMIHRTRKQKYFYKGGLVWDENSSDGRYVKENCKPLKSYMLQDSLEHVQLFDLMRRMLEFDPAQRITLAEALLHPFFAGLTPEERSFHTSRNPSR
structure (smiles),measurement,setting,value
COc1ccccc1N1CCN(c2ncnc3[nH]nc(Br)c23)CC1,inhibition,[1],32%
same,inhibition,[2],8%
same,inhibition,[3],80%
same,inhibition,[4],11%
same,inhibition,[5],19%
same,inhibition,[6],17%
same,inhibition,[7],5%
same,inhibition,[8],14%
same,inhibition,[9],55%
same,inhibition,[10],20%
same,inhibition,[11],2%
same,inhibition,[12],71%
same,inhibition,[13],18%
same,inhibition,[14],-3%
same,inhibition,[15],5%
same,inhibition,[16],11%
same,inhibition,[17],18%
same,inhibition,[18],52%
same,inhibition,[19],11%
same,inhibition,[20],15%
same,inhibition,[21],35%
same,inhibition,[22],10%
same,inhibition,[23],18%
same,inhibition,[24],27%
same,inhibition,[25],21%
same,inhibition,[26],12%
same,inhibition,[27],8%
O=C(NCCCNc1nc(Nc2cccc(NC(=O)N3CCCC3)c2)ncc1I)c1cccs1,inhibition,[1],8%
same,inhibition,[2],55%
same,inhibition,[3],29%
same,inhibition,[4],85%
same,inhibition,[5],76%
same,inhibition,[6],3%
same,inhibition,[7],11%
same,inhibition,[8],13%
same,inhibition,[9],63%
same,inhibition,[10],9%
same,inhibition,[11],84%
same,inhibition,[12],100%
same,inhibition,[13],97%
same,inhibition,[14],19%
same,inhibition,[15],71%
same,inhibition,[16],8%
same,inhibition,[17],16%
same,inhibition,[18],79%
same,inhibition,[19],16%
same,inhibition,[20],38%
same,inhibition,[21],28%
same,inhibition,[22],25%
same,inhibition,[23],83%
same,inhibition,[24],26%
same,inhibition,[25],33%
same,inhibition,[26],36%
same,inhibition,[27],15%
